The results in this text go back to ChEMBL document CHEMBL3044548, “Phytotoxic and antimicrobial activities of catechin derivatives” (2004).

In brackets after ≈: the same amount, converted by molar mass. Activity calls are given as the source filed them.

For experiment [1], the system named is Pseudomonas fluorescens. Briefly: Bactericidal activity against Pseudomonas fluorescens at 3.1 ug/ml after 24 hr by BacLight bacterial viability fluorescence assay. It is filed as functional, organism-based.
The test system of experiment [2] is Xanthomonas campestris. Put plainly: Bactericidal activity against Xanthomonas euvesicatoria at 6.3 ug/ml after 24 hr by BacLight bacterial viability fluorescence assay. The class given is functional, organism-based.
Experiment [3] has as its system Erwinia amylovora. Briefly: Bactericidal activity against Erwinia amylovora at 1.6 ug/ml after 24 hr by BacLight bacterial viability fluorescence assay. The class given is functional, organism-based.
Experiment [4] relates to Trichoderma viride. Put plainly: Antifungal activity against Hypocrea rufa at 12.5 to 25 ug/ml after 96 hr by spectrophotometry. The class given is functional, organism-based. An outline of the steps: (§1)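 Spore germination assay. Spores taken from 4-week-old PDA cultures kept in the dark at 24 °C and adjusted to 1 × 10⁵ spores/mL. 100 µL of spores added to serial dilutions of derivatives in PDB, from 1 mg/mL DMSO stocks. Value is the minimum concentration inhibiting germination. DMSO-only controls.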

For experiment [5], the system named is Pectobacterium carotovorum. Put plainly: Bactericidal activity against Pectobacterium carotovorum at 3.1 ug/ml after 24 hr by BacLight bacterial viability fluorescence assay. It is filed as functional, organism-based.
In experiment [6] the test system is Penicillium sp. Put plainly: Antifungal activity against Penicillium sp. at 12.5 to 25 ug/ml after 96 hr by spectrophotometry. The class given is functional, organism-based. The method, boiled down: as §1
Experiment [7] deals with Fusarium oxysporum. Briefly: Antifungal activity against Fusarium oxysporum at 12.5 to 25 ug/ml after 96 hr by spectrophotometry. The class given is functional, organism-based. An outline of the steps:
as §1

The test system of experiment [8] is Trichoderma reesei. Put plainly: Antifungal activity against Trichoderma reesei at 12.5 to 25 ug/ml after 96 hr by spectrophotometry. It is filed as functional, organism-based. An outline of the steps:
as §1

For experiment [9], the system named is Aspergillus niger. Put plainly: Antifungal activity against Aspergillus niger at 12.5 to 25 ug/ml after 96 hr by spectrophotometry. It is filed as functional, organism-based. The method, boiled down: as §1
Experiment [10] relates to Xanthomonas campestris. Briefly: Antibacterial activity against Xanthomonas campestris pv. vesicatoria after 24 hr by spectrophotometry. The class given is functional. The method, boiled down: (§2)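 Bacterial isolates grown overnight at 37 °C to OD600 0.2. 5 µL of suspension incubated with serial dilutions of derivatives (100 to 0.05 µg) from 1 mg/mL DMSO stocks, 37 °C for 24 h. OD600 read; net growth is OD after 24 h minus OD at start. Percent inhibition is (untreated − treated)/untreated × 100. Two separate replicates. DMSO-only controls.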

Experiment [11] concerns Erwinia amylovora. Put plainly: Antibacterial activity against Erwinia amylovora after 24 hr by spectrophotometry. The class given is functional. An outline of the steps:
as §2

The subject of experiment [12] is Pectobacterium carotovorum. Put plainly: Antibacterial activity against Pectobacterium carotovorum after 24 hr by spectrophotometry. The class given is functional. The method, boiled down: as §2
Experiment [13] concerns Pseudomonas fluorescens. Put plainly: Antibacterial activity against Pseudomonas fluorescens after 24 hr by spectrophotometry. The class given is functional. An outline of the steps:
as §2

In experiment [14] the test system is Centaurea maculosa. Put plainly: Herbicidal activity against Centaurea maculosa assessed as inhibition of root differentiation at 200 ug/ml after 7 days. The class given is functional, organism-based. The method, boiled down: (§3)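 Ten-day-old seedlings were placed in 5 mL liquid MS basal medium and given filter-sterilized compound at 10, 50, 100 or 200 µg mL^-1. Controls received a methanol vehicle. Cultures were kept at 27 ± 2 °C, shaken at 90 rpm, under 24 µmol m^-2 s^-1 light for 7 days. Shoot and root differentiation were given as percent inhibition versus untreated control, mean ± SD, n = 5.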

Experiment [15] deals with Ocimum basilicum. Briefly: Herbicidal activity against Ocimum basilicum assessed as shoot growth inhibition at 200 ug/ml after 7 days. The class given is functional, organism-based. The method, boiled down:
as §3

Experiment [16] relates to Gaillardia aristata. Briefly: Herbicidal activity against Gaillardia aristata assessed as shoot growth inhibition at 200 ug/ml after 7 days. The class given is functional, organism-based. The method, boiled down:
as §3

Experiment [17] concerns Centaurea maculosa. Put plainly: Herbicidal activity against Centaurea maculosa assessed as shoot growth inhibition at 200 ug/ml after 7 days. It is filed as functional, organism-based. The method, boiled down:
as §3

The subject of experiment [18] is Solanum lycopersicum. Briefly: Herbicidal activity against Solanum lycopersicum (tomato) assessed as shoot growth inhibition at 200 ug/ml after 7 days. The class given is functional, organism-based. An outline of the steps: as §3
Experiment [19] relates to Arabidopsis thaliana. Briefly: Herbicidal activity against Arabidopsis thaliana assessed as shoot growth inhibition at 200 ug/ml after 7 days. The class given is functional, organism-based. An outline of the steps: as §3
The subject of experiment [20] is Penicillium sp. Put plainly: Antifungal activity against Penicillium sp. at 25 ug/ml after 96 hr by spectrophotometry. It is filed as functional, organism-based. An outline of the steps: (§4)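 Spores from 4-week-old cultures grown on PDA at 24 °C in the dark were rinsed off in sterile water and adjusted to 1 × 10⁵ spores mL^-1. Spores were incubated with serial dilutions in PDB in 96-well plates at 37 °C under humidity. Controls were DMSO vehicle and (+)-catechin.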

The subject of experiment [21] is Aspergillus niger. Put plainly: Antifungal activity against Aspergillus niger at 25 ug/ml after 96 hr by spectrophotometry. The class given is functional, organism-based. An outline of the steps: as §4
The subject of experiment [22] is Fusarium oxysporum. Briefly: Antifungal activity against Fusarium oxysporum at 25 ug/ml after 96 hr by spectrophotometry. It is filed as functional, organism-based. An outline of the steps:
as §1

With `Oc1cc(O)c2c(c1)OC(c1ccc(O)c(O)c1)C(O)C2` (racemic), the outcome in [1], in experiment [2], in experiment [3] and in [5] was Active. Also, the result in experiment [4], in experiment [6], in experiment [7], in experiment [8] and in experiment [9] was inactive.
The MIC is the smallest concentration in the dilution series that meets the test's criterion for growth inhibition. Low values mean a more susceptible organism, high ones a less susceptible organism. For `CC1(C)O[C@H]2Cc3c(O)cc(O)cc3O[C@@H]2c2cc(O)c(O)cc21`, the MIC in experiment [10] is 6.3 µg/mL (≈ 19.1 µM); in experiment [11], 3.1 µg/mL (≈ 9.38 µM); in [12], 1.6 µg/mL (≈ 4.84 µM); in [13] it was 3.1 µg/mL (≈ 9.38 µM). For the same compound, the outcome in [1], in experiment [2], in experiment [3] and in [5] was Active. The outcome in experiment [4], in experiment [6], in experiment [7], in [8] and in [9] was inactive.
Take `COc1cc(OC)c2c(c1)OC(c1ccc(OC)c(OC)c1)C(O)C2` (racemic): the MIC came out at 12.5 µg/mL (≈ 36.1 µM) in experiment [10], 12.5 µg/mL (≈ 36.1 µM) in [11], 6.3 µg/mL (≈ 18.2 µM) in experiment [12] and 12.5 µg/mL (≈ 36.1 µM) in experiment [13]. The inhibition result in experiment [14] was “Active”. In addition, the outcome in experiment [1], in experiment [2], in experiment [3] and in [5] was Active. The “growth inhibition (GI)” value in [15], in [16], in [17], in [18] and in experiment [19] was “Active” in each case. Also, the result in experiment [4], in experiment [6], in experiment [7], in experiment [8] and in experiment [9] was inactive.
Turning to `CC(=O)Oc1cc(OC(C)=O)c2c(c1)OC(c1ccc(OC(C)=O)c(OC(C)=O)c1)C(OC(C)=O)C2` (racemic) [(+/-)-PENTAACETYLCATECHIN], the MIC in experiment [10] was 25 µg/mL (≈ 50 µM); in experiment [11] it was 25 µg/mL (≈ 50 µM); in experiment [12], 25 µg/mL (≈ 50 µM); in experiment [13], 12.5 µg/mL (≈ 25 µM). In addition, the outcome in experiment [1], in experiment [2], in experiment [3] and in experiment [5] was Active. In addition, the outcome in [4], in experiment [6], in [7], in experiment [8] and in experiment [9] was inactive.
`Oc1cc(O)c2c(c1)O[C@H](c1ccc(O)c(O)c1)[C@@H](O)C2` [CIANIDANOL]: the MIC in [10], in [11], in [12] and in [13] was 1.6 µg/mL (≈ 5.51 µM) throughout. In addition, the outcome in experiment [1], in [2], in experiment [3], in [4], in experiment [5] and in [6] was Active. The result in [7], in [8] and in [9] was Active.
Turning to `CC1(C)OC2Cc3c(O)cc(O)cc3OC2c2cc(O)c(O)cc21` (racemic), the MIC in experiment [10], in [11], in [12] and in experiment [13] was 12.5 µg/mL (≈ 37.8 µM) throughout. The inhibition entry in experiment [14] is “Active”. Also, the outcome in experiment [1], in [2], in experiment [3] and in experiment [5] was Active. The “growth inhibition (GI)” value in [15], in [16], in [17], in [18] and in experiment [19] was “Active” throughout. In addition, the outcome in [4], in [6], in experiment [7], in experiment [8] and in experiment [9] was inactive.
Regarding `COc1cc(OC)c2c(c1)O[C@H](c1ccc(OC)c(OC)c1)[C@@H](O)C2` [CATECHIN TETRAMETHYLETHER], the result in experiment [20], in experiment [1], in [2], in experiment [3], in [5] and in experiment [21] was Active. For the same compound, the MIC was found to be 25 µg/mL (≈ 72.2 µM) in experiment [10], 25 µg/mL (≈ 72.2 µM) in experiment [11], 6.3 µg/mL (≈ 18.2 µM) in [12] and 6.3 µg/mL (≈ 18.2 µM) in experiment [13]. In addition, the outcome in [4], in experiment [7] and in experiment [8] was inactive.
Turning to `CC(=O)Oc1cc(OC(C)=O)c2c(c1)O[C@H](c1ccc(OC(C)=O)c(OC(C)=O)c1)[C@@H](OC(C)=O)C2` [CATECHIN PENTAACETATE], the MIC in experiment [10], in experiment [11], in [12] and in experiment [13] was 6.3 µg/mL (≈ 12.6 µM) in each case. Besides, the outcome in experiment [22], in experiment [1], in experiment [2], in experiment [3] and in [5] was Active. For the same compound, the outcome in experiment [4], in experiment [6], in [8] and in [9] was inactive.
